{
  "source": "paper PMC5903430",
  "about": "(The international journal of biochemistry & cell biology, 2017)",
  "key": {"α3β4 and α4β2 AChRs": {"tested_on": "α3β4 and α4β2 AChRs", "conditions": "20 μM; ref Glick et al., 2002a; cited from earlier work"}, "hα4β2 AChR": {"molecular_target": "hα4β2 AChR (Homo sapiens, UniProt P17787+P43681)", "sequence (P17787 26-502)": "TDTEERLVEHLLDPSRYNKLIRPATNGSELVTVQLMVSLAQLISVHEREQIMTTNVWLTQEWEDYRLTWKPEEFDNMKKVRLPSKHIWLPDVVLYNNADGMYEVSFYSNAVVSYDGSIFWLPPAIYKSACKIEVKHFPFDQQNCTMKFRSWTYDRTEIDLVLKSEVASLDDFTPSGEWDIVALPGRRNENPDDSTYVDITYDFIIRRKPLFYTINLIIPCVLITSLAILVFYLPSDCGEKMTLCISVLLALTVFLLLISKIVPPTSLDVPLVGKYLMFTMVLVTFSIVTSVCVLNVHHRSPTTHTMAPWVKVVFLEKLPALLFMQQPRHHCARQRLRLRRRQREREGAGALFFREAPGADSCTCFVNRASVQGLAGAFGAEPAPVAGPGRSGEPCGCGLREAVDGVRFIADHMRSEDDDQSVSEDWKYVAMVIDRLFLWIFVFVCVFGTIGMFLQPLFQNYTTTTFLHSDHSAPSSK", "sequence (P43681 29-627)": "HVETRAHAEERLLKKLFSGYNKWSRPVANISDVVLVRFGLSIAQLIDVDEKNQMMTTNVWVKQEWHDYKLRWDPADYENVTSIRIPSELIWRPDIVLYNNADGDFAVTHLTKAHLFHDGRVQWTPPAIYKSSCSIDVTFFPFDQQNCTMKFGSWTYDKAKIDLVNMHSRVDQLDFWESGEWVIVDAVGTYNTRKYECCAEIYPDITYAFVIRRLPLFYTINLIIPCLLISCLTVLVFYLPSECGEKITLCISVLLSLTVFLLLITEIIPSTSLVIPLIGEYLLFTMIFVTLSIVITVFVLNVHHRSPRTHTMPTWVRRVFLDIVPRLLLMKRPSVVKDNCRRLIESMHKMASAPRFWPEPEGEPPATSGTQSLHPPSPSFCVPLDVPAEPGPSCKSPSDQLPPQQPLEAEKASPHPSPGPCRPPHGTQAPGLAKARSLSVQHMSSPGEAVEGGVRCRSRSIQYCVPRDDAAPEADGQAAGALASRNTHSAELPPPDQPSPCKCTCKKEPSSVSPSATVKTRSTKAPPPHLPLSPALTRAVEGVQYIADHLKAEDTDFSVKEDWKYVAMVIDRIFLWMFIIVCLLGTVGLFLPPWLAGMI", "assay_type": "cell-based", "conditions": "for hα4β2/hα3β4 IC50 ratio (selectivity): ratio using hα3β4 data of Arias et al., 2015; for IC50: read-out: IC50 (inhibitory potency)"}, "hα7 AChR": {"molecular_target": "hα7 AChR (Homo sapiens, UniProt P36544)", "sequence (P36544 23-502)": "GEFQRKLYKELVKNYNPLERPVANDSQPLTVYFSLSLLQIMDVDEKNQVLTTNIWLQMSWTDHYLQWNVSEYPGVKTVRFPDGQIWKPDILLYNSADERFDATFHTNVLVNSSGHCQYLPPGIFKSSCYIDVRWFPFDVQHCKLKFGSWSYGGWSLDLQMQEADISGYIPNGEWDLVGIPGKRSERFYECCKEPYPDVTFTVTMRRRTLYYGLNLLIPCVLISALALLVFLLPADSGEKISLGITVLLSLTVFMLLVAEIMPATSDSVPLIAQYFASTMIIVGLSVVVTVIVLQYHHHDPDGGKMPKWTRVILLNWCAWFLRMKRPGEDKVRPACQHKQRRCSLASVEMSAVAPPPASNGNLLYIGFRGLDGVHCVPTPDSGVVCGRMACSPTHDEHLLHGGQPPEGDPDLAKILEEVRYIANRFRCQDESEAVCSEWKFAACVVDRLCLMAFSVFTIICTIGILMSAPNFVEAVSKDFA", "assay_type": "cell-based", "conditions": "for hα7/hα3β4 IC50 ratio (selectivity): ratio using hα3β4 data of Arias et al., 2015"}, "[1]": {"tested_on": "MHb (VI) neurons (endogenous α3β4* AChRs)", "assay": "Patch-clamp recording of ACh-evoked currents from MHb", "assay_type": "cell-based, mouse", "conditions": "for Reversibility of inhibition of ACh-evoked currents after washing: 180 μM, washing 13 min ((±)-18-MC) or 10 min ((+)-catharanthine); for IC50: read-out: IC50 (inhibitory potency on ACh-evoked currents), 100 μM ACh puffs, MHb (VI) neurons, single exponential fit", "outline": "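Male C57BL/6J mice, 8–24 weeks. Coronal 250 μm slices through the medial habenula, recovered in oxygenated solution at 33 °C for 12 min. Neurons visualised by IR/DIC. Internal solution contained 2 mM QX-314. ACh (100 μM) puffed for 250 ms at 12 psi, with 1 μM atropine in the superfusate. Test compound at 0.07–180 μM; peak amplitudes measured before and after washout. Nonlinear least-squares fit gave IC50.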"}, "α1β1γδ AChR": {"tested_on": "α1β1γδ AChR", "assay": "Selectivity for hα3β4 over α1β1γδ AChRs", "assay_type": "cell-based, human", "conditions": "ref Arias et al., 2011"}, "hα3β4 AChR": {"tested_on": "hα3β4 AChR", "conditions": "read-out: IC50 at hα3β4 AChRs; HEK293-hα3β4 cells; ref Arias et al., 2015; cited from earlier work"}, "[2]": {"molecular_target": "hα3β4 AChR ([3H]ibogaine sites) (Homo sapiens, UniProt P30926+P32297)", "sequence (P32297 32-505)": "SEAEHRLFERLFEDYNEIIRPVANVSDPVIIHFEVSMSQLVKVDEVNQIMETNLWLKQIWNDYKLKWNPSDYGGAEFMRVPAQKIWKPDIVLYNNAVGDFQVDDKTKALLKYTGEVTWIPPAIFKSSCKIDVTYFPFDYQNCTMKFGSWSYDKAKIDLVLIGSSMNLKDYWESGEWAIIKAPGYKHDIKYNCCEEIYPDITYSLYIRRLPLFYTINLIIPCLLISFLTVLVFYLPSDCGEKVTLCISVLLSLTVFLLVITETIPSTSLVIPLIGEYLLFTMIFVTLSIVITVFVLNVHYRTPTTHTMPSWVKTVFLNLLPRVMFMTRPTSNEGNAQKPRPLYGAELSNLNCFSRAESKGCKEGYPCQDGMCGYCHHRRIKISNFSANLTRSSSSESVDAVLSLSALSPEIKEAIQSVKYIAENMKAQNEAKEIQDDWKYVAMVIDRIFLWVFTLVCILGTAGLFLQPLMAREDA", "sequence (P30926 22-498)": "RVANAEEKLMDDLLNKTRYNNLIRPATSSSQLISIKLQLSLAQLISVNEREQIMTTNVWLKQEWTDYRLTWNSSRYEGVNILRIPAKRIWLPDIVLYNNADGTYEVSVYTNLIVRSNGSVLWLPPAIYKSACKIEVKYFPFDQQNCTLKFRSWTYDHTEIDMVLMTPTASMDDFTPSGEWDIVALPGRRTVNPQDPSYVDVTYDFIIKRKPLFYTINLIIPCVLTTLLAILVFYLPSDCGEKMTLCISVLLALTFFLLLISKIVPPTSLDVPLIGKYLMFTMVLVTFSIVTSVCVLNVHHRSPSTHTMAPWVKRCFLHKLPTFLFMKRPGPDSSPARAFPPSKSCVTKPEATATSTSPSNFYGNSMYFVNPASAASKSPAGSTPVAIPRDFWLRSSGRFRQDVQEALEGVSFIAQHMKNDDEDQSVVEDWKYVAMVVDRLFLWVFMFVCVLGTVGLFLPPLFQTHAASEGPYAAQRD", "assay": "[3H]ibogaine competition binding to hα3β4 AChR membranes from HEK293-hα3β4 cells"}, "[3]": {"conditions": "ref Zhang et al., 2002; Maissonneuve and Glick, 2003; cited from earlier work"}, "[4]": {"conditions": "hα7, inhibition of 1.0 μM (±)-epibatidine-induced Ca2+ influx"}},
  "note": "Several values for one entry are separate records, joined by “and”; a condition that tells them apart may be missing. Equal entries are not always repeated. Structures can show the parent of a compound that is named as a salt. Where two headings read alike, the source gives them in different places.",
  "data": [
    {"compound": "12-methoxyibogamine [(−)-ibogaine]", "values": [
      {"measurement": "AChR subtypes inhibited in voltage-clamp recordings", "setting": "α3β4 and α4β2 AChRs", "value": "inhibits both α3β4 and α4β2 subtypes"}
    ]},
    {"compound": "CNCC[C@H]1CC2CN3CCc4c([nH]c5ccccc45)[C@](C(=O)OC)(C2)[C@H]13", "note": "(racemic) [(±)-18-MAC, (±)-18-Methylaminocoronaridine]", "values": [
      {"measurement": "nH (Hill coefficient)", "setting": "hα4β2 AChR", "value": "1.40 ± 0.14"},
      {"measurement": "hα4β2/hα3β4 IC50 ratio (selectivity)", "setting": "hα4β2 AChR", "value": 7.9, "unit": "x-fold"},
      {"measurement": "IC50", "setting": "hα4β2 AChR", "value": "20.7 ± 3", "unit": "µM"},
      {"measurement": "IC50 (inhibitory potency)", "setting": "hα7 AChR; GH3-hα7 cells, 5 min pre-incubation, 1.0 μM (±)-epibatidine", "value": "No effect"}
    ]},
    {"compound": "Clc1ccc(C2CC3CCC2N3)cn1", "note": "(racemic) [(±)-epibatidine, (±)-Epibatidine, reference compound]", "values": [
      {"measurement": "EC50", "setting": "hα7 AChR; read-out: EC50 (activation potency), agonist-induced Ca2+ influx, GH3-hα7 cells, n = 25", "value": "0.026 ± 0.004", "unit": "µM"}
    ]},
    {"compound": "CCC1=C[C@@H]2CN3CCc4c([nH]c5ccccc45)[C@@](C(=O)OC)(C2)[C@@H]13", "note": "[(+)-Catharanthine, (+)-3,4-didehydrocoronaridine]", "values": [
      {"measurement": "nH (Hill coefficient)", "setting": "hα4β2 AChR", "value": "1.48 ± 0.25"},
      {"measurement": "hα4β2/hα3β4 IC50 ratio (selectivity)", "setting": "hα4β2 AChR", "value": 18.5, "unit": "x-fold"},
      {"measurement": "hα4β2/hα3β4 IC50 ratio (selectivity)", "setting": "hα4β2 AChR; listed as (+)-catharanthine", "value": 18, "unit": "x-fold"},
      {"measurement": "nH (Hill coefficient)", "setting": "hα7 AChR; [4]", "value": "1.43 ± 0.20"},
      {"measurement": "hα7/hα3β4 IC50 ratio (selectivity)", "setting": "hα7 AChR", "value": 32.0, "unit": "x-fold"},
      {"measurement": "hα7/hα3β4 IC50 ratio (selectivity)", "setting": "hα7 AChR; listed as (+)-catharanthine", "value": 32, "unit": "x-fold"},
      {"measurement": "Reversibility of inhibition of ACh-evoked currents after washing", "setting": "[1]", "value": "reversible inhibition"},
      {"measurement": "IC50", "setting": "[1]", "value": "27 ± 4", "unit": "µM"},
      {"measurement": "Selectivity for hα3β4 over α1β1γδ AChRs", "setting": "α1β1γδ AChR", "value": 29, "unit": "fold"},
      {"measurement": "IC50", "setting": "hα3β4 AChR", "value": "0.68 ± 0.1", "unit": "µM"}
    ]},
    {"compound": "CC(NC(C)(C)C)C(=O)c1cccc(Cl)c1", "note": "(stereo not shown) [bupropion, bupropion hydrochloride]", "values": [
      {"measurement": "nH (Hill coefficient)", "setting": "[2]; desensitized state [in the presence of (−)-nicotine]", "value": "0.75 ± 0.08"},
      {"measurement": "nH (Hill coefficient)", "setting": "[2]; resting state [no agonist]", "value": "0.72 ± 0.05"}
    ]},
    {"compound": "(±)-18-hydroxycoronaridine [(±)-18-HC]", "values": [
      {"measurement": "nH (Hill coefficient)", "setting": "hα4β2 AChR", "value": "1.27 ± 0.06"},
      {"measurement": "hα4β2/hα3β4 IC50 ratio (selectivity)", "setting": "hα4β2 AChR", "value": 8.8, "unit": "x-fold"},
      {"measurement": "IC50", "setting": "hα4β2 AChR", "value": "24.8 ± 1.2", "unit": "µM"},
      {"measurement": "nH (Hill coefficient)", "setting": "hα7 AChR", "value": "1.64 ± 0.20"},
      {"measurement": "hα7/hα3β4 IC50 ratio (selectivity)", "setting": "hα7 AChR", "value": 26.1, "unit": "x-fold"}
    ]},
    {"compound": "COCCC1CC2CN3CCc4c([nH]c5ccccc45)C(C(=O)OC)(C2)C13.Cl", "note": "(racemic) [(±)-18-MC, (±)-18-Methoxycoronaridine hydrochloride]", "values": [
      {"measurement": "nH (Hill coefficient)", "setting": "hα4β2 AChR", "value": "1.85 ± 0.17"},
      {"measurement": "hα4β2/hα3β4 IC50 ratio (selectivity)", "setting": "hα4β2 AChR", "value": "4 x-fold and 4.3 x-fold"},
      {"measurement": "nH (Hill coefficient)", "setting": "hα7 AChR; [4]", "value": "2.21 ± 0.50"},
      {"measurement": "hα7/hα3β4 IC50 ratio (selectivity)", "setting": "hα7 AChR", "value": 23.6, "unit": "x-fold"},
      {"measurement": "Reversibility of inhibition of ACh-evoked currents after washing", "setting": "[1]", "value": "reversible inhibition"},
      {"measurement": "IC50", "setting": "[1]", "value": "28 ± 6", "unit": "µM"},
      {"measurement": "IC50", "setting": "hα3β4 AChR", "value": "1.47 ± 0.21", "unit": "µM"},
      {"measurement": "half-life (metabolism to 18-HC)", "setting": "[3]", "value": "~1.67", "unit": "h"}
    ]}
  ]
}
